Results taken from ChEMBL document CHEMBL3085755, “Synthesis of 3-spiromorpholinone androsterone derivatives as inhibitors of 17β-hydroxysteroid dehydrogenase type 3” (Bioorg Med Chem Lett, 2013).

Assays:
[1] = target: T1, 17-beta-hydroxysteroid dehydrogenase type 3 (Rattus norvegicus) (UniProt O54939); test: Inhibition of 17beta-HSD3 in rat testes microsomal fraction using [14C]-4-androstene-3,17-dione as substrate assessed as testosterone formation at 0.1 uM after 2 hrs by thin layer chromatography; type: microsomes; conditions: Testis
T1 sequence (whole entry): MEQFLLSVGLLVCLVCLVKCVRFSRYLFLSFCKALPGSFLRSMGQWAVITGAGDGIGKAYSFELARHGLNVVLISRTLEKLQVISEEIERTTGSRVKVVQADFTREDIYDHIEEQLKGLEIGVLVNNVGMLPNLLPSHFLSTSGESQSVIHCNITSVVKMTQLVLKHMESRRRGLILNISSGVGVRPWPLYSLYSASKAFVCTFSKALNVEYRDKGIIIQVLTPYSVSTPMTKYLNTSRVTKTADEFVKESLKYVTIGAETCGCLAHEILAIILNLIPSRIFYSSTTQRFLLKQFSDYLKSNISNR
Procedure, shortened: (§1)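 Rat testis microsomes supplying 17β-HSD3, converting [14C]-4-androstene-3,17-dione (50 nM) into testosterone. Inhibition of this transformation is measured at a fixed inhibitor concentration and expressed as mean ± SD of triplicate.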

[2] = target: T1, 17-beta-hydroxysteroid dehydrogenase type 3 (Rattus norvegicus); test: Inhibition of 17beta-HSD3 in rat testes microsomal fraction using [14C]-4-androstene-3,17-dione as substrate assessed as testosterone formation at 1 uM after 2 hrs by thin layer chromatography; type: microsomes; conditions: Testis; procedure, shortened: as §1
[3] = target: T2, 17-beta-hydroxysteroid dehydrogenase type 3 (Rattus norvegicus, UniProt O54939); test: Inhibition of 17beta-HSD3 in rat testes microsomal fraction using [14C]-4-androstene-3,17-dione as substrate assessed as testosterone formation after 2 hrs by thin layer chromatography
T2 sequence (O54939 whole entry): T1 sequence (whole entry)
Procedure, shortened: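 Rat testis microsomal fraction as 17β-HSD3 source, converting [14C]-Δ4-dione (50 nM) to [14C]-testosterone. Activity is plotted against log inhibitor concentration. IC50 is fitted from the inhibition curves. Values are mean ± SD of triplicates.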

| Structure (SMILES) | inhibition [1] | inhibition [2] | IC50 [3] |
| --- | --- | --- | --- |
| O=C1OC2(CCCCC2)CN(Cc2ccccc2)[C@H]1Cc1ccccc1 | 24.2% | 24.3% | – |
| C[C@]12CC[C@]3(CN[C@H](Cc4ccccc4)C(=O)O3)C[C@@H]1CC[C@@H]1[C@@H]2CC[C@]2(C)C(=O)CC[C@@H]12 | 18.5% | 63.2% | – |
| C[C@]12CC[C@@]3(C[C@@H]1CC[C@@H]1[C@@H]2CC[C@]2(C)C(=O)CC[C@@H]12)CN(Cc1ccccc1)[C@H](Cc1ccccc1)C(=O)O3 | 25.6% | 87.3% | – |
| C[C@]12CC[C@]3(CN[C@@H](Cc4ccccc4)C(=O)O3)C[C@@H]1CC[C@@H]1[C@@H]2CC[C@]2(C)C(=O)CC[C@@H]12 | 48.8% | 92% | 22 nM |
| O=C1OC2(CCCCC2)CN[C@H]1Cc1ccccc1 | 6.2% | 19.5% | – |
| CC1CN(S(=O)(=O)c2ccccc2C(F)(F)F)C(C)CN1C[C@@]1(O)CC[C@@]2(C)[C@@H](CC[C@@H]3[C@@H]2CC[C@]2(C)C(=O)CC[C@@H]32)C1 (stereo partly specified) | 47.3% | – | 14 nM |
| C[C@]12CC[C@@]3(C[C@@H]1CC[C@@H]1[C@@H]2CC[C@]2(C)C(=O)CC[C@@H]12)CN(Cc1ccccc1)[C@@H](Cc1ccccc1)C(=O)O3 | 58.2% | 90.4% | 58 nM |
